Source: ChEMBL document CHEMBL1143827, “In vitro activity of 2,4-diamino-6-[2-(phosphonomethoxy)ethoxy]-pyrimidine against multidrug-resistant hepatitis B virus mutants” (Antimicrob Agents Chemother, 2007)

How the values were obtained:
Hepatitis B virus [1] = assay: Inhibition of wild type HBV replication in Huh7 cells; type: functional, organism-based; details: Huh-7
Method in brief: (§1)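 Huh7 hepatoma cells were transiently transfected with plasmids carrying 1.1 genome units of wild-type HBV under a chicken beta-actin promoter, then treated with drug across a range starting at 0 μM (up to 100 μM for some drugs). Intracellular HBV DNA was purified and analysed by Southern blot to derive EC50. Values are means of at least three independent experiments, each run in triplicate.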

[2] = Effect on cell viability in human Huh7 cells; type: cell-based, Huh-7
Method in brief: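 Huh7 cells were exposed to drug, and viability was read as neutral red dye uptake. CC50 is the concentration that cut uptake by 50%, given as mean ± SD of three independent experiments run in quadruplicate.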

Hepatitis B virus [3] = assay: Antiviral activity against wild type HBV assessed as inhibition of replication; type: functional, organism-based; method in brief: as §1
Hepatitis B virus [4] = assay: Antiviral activity against adenofir-resistant HBV with reverse transcriptase N236T mutant assessed as inhibition of replication; type: functional, organism-based
Method in brief: (§2)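 Huh7 cells transiently transfected with plasmids carrying 1.1 genome units of mutant or wild-type HBV under the chicken beta-actin promoter. Drug range was 0 to 100 μM for PMEO-DAPym, lamivudine, adefovir and tenofovir. Intracellular HBV DNA was purified and analysed by Southern blot to give EC50. Values are means of at least three independent experiments, each run in triplicate.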

Hepatitis B virus [5] = assay: Fold resistance, ratio of lamivudine-resistant HBV with reverse transcriptase V173L/L180/M204V mutant to wild-type HBV genotype H; type: functional
Method in brief: (§3)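 Each mutant and its corresponding wild-type strain were transfected into Huh7 cells and treated in parallel with the same drug concentration range, with HBV DNA read by Southern blot. Fold resistance = mutant EC50 / corresponding wild-type EC50. Uses means of at least three independent experiments, each in triplicate.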

Hepatitis B virus [6] = assay: Fold resistance, ratio of Lamivudine -adenofir-resistant HBV with reverse transcriptase V173L/L180M/A181V mutant to wildtype HBV genotype E; type: functional; method in brief: as §3
Hepatitis B virus [7] = assay: Fold resistance, ratio of Lamivudine -adenofir-resistant with HBV reverse transcriptase V173L/L180M/A181V/M204V mutant to wildtype HBV genotype E; type: functional; method in brief: as §3
Hepatitis B virus [8] = assay: Fold resistance, ratio of lamivudine -adenofir-resistant with HBV reverse transcriptase V173L/L180M/A181V/M204V/N236T mutant to wild-type HBV genotype E; type: functional; method in brief: as §3
Hepatitis B virus [9] = assay: Fold resistance, ratio of Lamivudine -adenofir-resistant with HBV reverse transcriptase V173L/L180M/A181V/N236T mutant to wildtype HBV genotype E; type: functional; method in brief: as §3
Hepatitis B virus [10] = assay: Fold resistance, ratio of entecavir-resistant HBV with reverse transcriptase L180M/S202G/M204V mutant to wild-type HBV genotype H; type: functional; method in brief: as §3
Hepatitis B virus [11] = assay: Antiviral activity against lamivudine-resistant HBV with reverse transcriptase L180M/M204V mutant assessed as inhibition of replication; type: functional, organism-based; method in brief: as §2
Hepatitis B virus [12] = assay: Antiviral activity against lamivudine-adefovir-resistant HBV with reverse transcriptase L180M/M204V/N236T mutant assessed as inhibition of replication; type: functional, organism-based; method in brief: as §2
Hepatitis B virus [13] = assay: Fold resistance, ratio of EC50 for adenofir-resistant HBV with reverse transcriptase N236T mutant to EC50 for wild-type HBV; type: functional; method in brief: as §3
Hepatitis B virus [14] = assay: Fold resistance, ratio of EC50 for lamivudine-resistant HBV with reverse transcriptase L180M/M204V mutant to EC50 for wild-type HBV; type: functional; method in brief: as §3
Hepatitis B virus [15] = assay: Fold resistance, ratio of EC50 for lamivudine-adefovir-resistant HBV with reverse transcriptase L180M/M204V/N236T mutant to EC50 for wild-type HBV; type: functional; method in brief: as §3
Hepatitis B virus [16] = assay: Antiviral activity against wild type HBV genotype H assessed as inhibition of replication; type: functional, organism-based; method in brief: as §1
Hepatitis B virus [17] = assay: Antiviral activity against wild type HBV genotype E assessed as inhibition of replication; type: functional, organism-based; method in brief: as §1
Hepatitis B virus [18] = assay: Antiviral activity against lamivudine-resistant HBV with reverse transcriptase L180M/M204V mutant; type: functional, organism-based; method in brief: as §2
Hepatitis B virus [19] = assay: Antiviral activity against lamivudine-resistant HBV with reverse transcriptase L180M/A181V mutant; type: functional, organism-based; method in brief: as §2
Hepatitis B virus [20] = assay: Antiviral activity against lamivudine-resistant HBV with reverse transcriptase V173L/L180/M204V mutant; type: functional, organism-based; method in brief: as §2
Hepatitis B virus [21] = assay: Antiviral activity against lamivudine-adenofir-resistant HBV with reverse transcriptase V173L/L180M/A181V mutant; type: functional, organism-based; method in brief: as §2
Hepatitis B virus [22] = assay: Antiviral activity against Lamivudine -adenofir-resistant HBV with reverse transcriptase V173L/L180M/A181V/M204V mutant; type: functional, organism-based; method in brief: as §2
Hepatitis B virus [23] = assay: Antiviral activity against Lamivudine -adenofir-resistant HBV with reverse transcriptase V173L/L180M/A181V/M204V/N236T mutant; type: functional, organism-based; method in brief: as §2
Hepatitis B virus [24] = assay: Antiviral activity against lamivudine-adenofir-resistant HBV with reverse transcriptase V173L/L180M/A181V/N236T mutant; type: functional, organism-based; method in brief: as §2
Hepatitis B virus [25] = assay: Antiviral activity against entecavir-resistant HBV with reverse transcriptase L180M/S202G/M204V mutant; type: functional, organism-based; method in brief: as §2
Hepatitis B virus [26] = assay: Fold resistance, ratio of lamivudine-resistant HBV with reverse transcriptase L180M/M204V mutant to wild-type HBV genotype E; type: functional; method in brief: as §3
Hepatitis B virus [27] = assay: Fold resistance, ratio of lamivudine-resistant HBV with reverse transcriptase L180M/A181V mutant to wild-type HBV genotype E; type: functional; method in brief: as §3

Structure (SMILES) | EC50 (Hepatitis B virus [1]) [µM] | CC50 [2] [µM] | EC50 (Hepatitis B virus [3]) [µM] | EC50 (Hepatitis B virus [4]) [µM] | Ratio EC50 (Hepatitis B virus [5]) | Ratio EC50 (Hepatitis B virus [6]) | Ratio EC50 (Hepatitis B virus [7]) | Ratio EC50 (Hepatitis B virus [8]) | Ratio EC50 (Hepatitis B virus [9]) | Ratio EC50 (Hepatitis B virus [10]) | EC50 (Hepatitis B virus [11]) [µM] | EC50 (Hepatitis B virus [12]) [µM] | Ratio EC50 (Hepatitis B virus [13]) | Ratio EC50 (Hepatitis B virus [14]) | Ratio EC50 (Hepatitis B virus [15]) | EC50 (Hepatitis B virus [16]) [µM] | EC50 (Hepatitis B virus [17]) [µM] | EC50 (Hepatitis B virus [18]) [µM] | EC50 (Hepatitis B virus [19]) [µM] | EC50 (Hepatitis B virus [20]) [µM] | other results
C=C1[C@H](CO)[C@@H](O)C[C@@H]1n1cnc2c(=O)[nH]c(N)nc21.O [ENTECAVIR] | 0.3 | 125 | 0.8 | 0.7 | 43 | 50 | >=800 | 461 | 9 | 210 | 5 | 5 | 0.88 | 6.25 | 6.25 | 0.09 | 0.06 | 10.5 | 1.5 | 3.7 | EC50 (Hepatitis B virus [21]): 2.75 µM; EC50 (Hepatitis B virus [22]): ≥ 50 µM; EC50 (Hepatitis B virus [23]): 25.4 µM; EC50 (Hepatitis B virus [24]): 0.5 µM; EC50 (Hepatitis B virus [25]): 18 µM; Ratio EC50 (Hepatitis B virus [26]): 175; Ratio EC50 (Hepatitis B virus [27]): 28
Nc1cc(OCCOCP(=O)(O)O)nc(N)n1 | 4.9 | > 1000 | 4 | 4.5 | 0.9 | 4.3 | 3.2 | 2.1 | 5.1 | 1 | 4.7 | 5.7 | 1.1 | 1.2 | 1.4 | 4.4 | 5.6 | 5.3 | 27 | 4.1 | EC50 (Hepatitis B virus [21]): 24 µM; EC50 (Hepatitis B virus [22]): 18 µM; EC50 (Hepatitis B virus [23]): 12 µM; EC50 (Hepatitis B virus [24]): 29 µM; EC50 (Hepatitis B virus [25]): 4.5 µM; Ratio EC50 (Hepatitis B virus [26]): 0.9; Ratio EC50 (Hepatitis B virus [27]): 4.8
Nc1ccn([C@@H]2CS[C@H](CO)O2)c(=O)n1 [LAMIVUDINE] | 1 | > 1000 | 2.48 | 2.65 | >156 | 1000 | >1000 | >1000 | >1000 | >156 | > 100 | > 100 | 1.06 | >40 | >40 | 0.64 | 0.1 | > 100 | 80 | > 100 | EC50 (Hepatitis B virus [21]): 100 µM; EC50 (Hepatitis B virus [22]): > 100 µM; EC50 (Hepatitis B virus [23]): > 100 µM; EC50 (Hepatitis B virus [24]): > 100 µM; EC50 (Hepatitis B virus [25]): > 100 µM; Ratio EC50 (Hepatitis B virus [26]): >1000; Ratio EC50 (Hepatitis B virus [27]): 800
C[C@H](Cn1cnc2c(N)ncnc21)OCP(=O)(O)O [TENOFOVIR ANHYDROUS] | 16 | > 1000 | 10.3 | 46 | 1.2 | 1.6 | 1.8 | 1.8 | 1.1 | 2 | 35.2 | 45.5 | 4.5 | 3.4 | 4.4 | 13.6 | 25 | 27 | 36 | 16 | EC50 (Hepatitis B virus [21]): 42 µM; EC50 (Hepatitis B virus [22]): 45 µM; EC50 (Hepatitis B virus [23]): 46 µM; EC50 (Hepatitis B virus [24]): 28 µM; EC50 (Hepatitis B virus [25]): 27 µM; Ratio EC50 (Hepatitis B virus [26]): 1.1; Ratio EC50 (Hepatitis B virus [27]): 1.4
CC(C)(C)C(=O)OCOP(=O)(COCCn1cnc2c(N)ncnc21)OCOC(=O)C(C)(C)C [ADEFOVIR DIPIVOXIL] | 13 | 365 | 15.8 | 50.3 | 0.7 | 4.8 | 4 | 7.7 | >10 | 1.1 | 15.5 | 100 | 3.2 | 0.98 | 6.3 | 13.6 | 10 | 15 | 27 | 9.8 | EC50 (Hepatitis B virus [21]): 48 µM; EC50 (Hepatitis B virus [22]): 40 µM; EC50 (Hepatitis B virus [23]): 77 µM; EC50 (Hepatitis B virus [24]): > 100 µM; EC50 (Hepatitis B virus [25]): 15 µM; Ratio EC50 (Hepatitis B virus [26]): 1.5; Ratio EC50 (Hepatitis B virus [27]): 2.7
